The Ki is the equilibrium dissociation constant of an inhibitor or competing ligand from its target.

Structures are written as SMILES.

Consider two compounds from ChEMBL document CHEMBL2434944, “Novel acetamidothiazole derivatives: synthesis and in vitro anticancer evaluation” (Eur J Med Chem, 2013).

One assay concerns COLO 205. Put plainly: Growth inhibition of human COLO205 cells assessed as cell growth at 10^-5 M after 48 hrs by sulforhodamine B assay relative to control. In kind it is functional. The following applies: COLO 205, 48 h, read-out: Activity. A digest of the protocol: (§1)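 NCI-60 single-dose screen at 10^-5 M. Cells grown in RPMI 1640 with 5% FBS and 2 mM L-glutamine, plated at 5,000–40,000 cells/well according to doubling time, and preincubated 24 h at 37°C, 5% CO2. Compound dissolved in DMSO and added. Exposure 48 h. Adherent cells fixed with cold TCA (10% final), suspension cells with 16% final TCA. Read-out is 0.4% SRB staining, dye solubilised in 10 mM Tris, absorbance at 515 nm. Percent growth is calculated against the time-zero plate and untreated control.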
A general note: Sulforhodamine B stains cellular protein and so reports cell mass.

For assay [1], the target named is Mitogen-activated protein kinase 1 (Homo sapiens, UniProt P28482). As to the kind of experiment: Inhibition of human MAPK1.
Mitogen-activated protein kinase 1, sequence (P28482 whole entry): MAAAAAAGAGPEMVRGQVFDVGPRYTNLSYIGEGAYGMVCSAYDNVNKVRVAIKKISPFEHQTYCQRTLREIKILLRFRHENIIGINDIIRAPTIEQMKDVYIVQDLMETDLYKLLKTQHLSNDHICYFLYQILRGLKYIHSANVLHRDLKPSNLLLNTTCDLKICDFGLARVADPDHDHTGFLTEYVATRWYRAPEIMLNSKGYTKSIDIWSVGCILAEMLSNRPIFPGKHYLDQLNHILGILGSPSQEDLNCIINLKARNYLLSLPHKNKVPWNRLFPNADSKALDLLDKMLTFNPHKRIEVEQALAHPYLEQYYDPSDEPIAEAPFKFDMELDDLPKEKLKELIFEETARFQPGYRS
The next assay has as its system DU-145. As to the kind of experiment: Growth inhibition of human DU145 cells assessed as cell growth at 10^-5 M after 48 hrs by sulforhodamine B assay relative to control. It is filed as functional. The following applies: DU-145, 48 h, read-out: Activity. In outline: as §1
Another assay deals with BT-549. Put plainly: Growth inhibition of human BT549 cells assessed as cell growth at 10^-5 M after 48 hrs by sulforhodamine B assay relative to control. It is filed as functional. The settings on record: BT-549, 48 h, read-out: Activity. A digest of the protocol:
as §1

Another assay relates to T47D. As to the kind of experiment: Growth inhibition of human T47D cells assessed as cell growth at 10^-5 M after 48 hrs by sulforhodamine B assay relative to control. In kind it is functional. The following applies: read-out: Activity. In outline: (§2)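 NCI-60 single-dose screen, 10^-5 M final. Cells grown in RPMI 1640 with 5% FBS and 2 mM L-glutamine, seeded at 5,000–40,000 cells/well by doubling time. Preincubated 24 h at 37°C, 5% CO2. Compound in DMSO, diluted in medium with gentamicin, then 48 h exposure. Fixed with cold TCA, SRB stained, A515 read. Percent growth vs untreated control, time-zero plate corrected.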

For another assay, the system named is U-251. As to the kind of experiment: Growth inhibition of human U251 cells assessed as cell growth at 10^-5 M after 48 hrs by sulforhodamine B assay relative to control. It is filed as functional. The following applies: U-251, 48 h, read-out: Activity. A digest of the protocol: as §2
A further assay has as its system SR. Put plainly: Growth inhibition of human SR cells assessed as cell growth at 10^-5 M after 48 hrs by sulforhodamine B assay relative to control. It is filed as functional. The settings on record: read-out: Activity. In outline:
as §2

The test system of another assay is HCT-116. As to the kind of experiment: Growth inhibition of human HCT116 cells assessed as cell growth at 10^-5 M after 48 hrs by sulforhodamine B assay relative to control. In kind it is functional. The settings on record: HCT-116, 48 h, read-out: Activity. In outline: as §1
The subject of a further assay is NCI-H522. Put plainly: Growth inhibition of human NCI-H522 cells assessed as cell growth at 10^-5 M after 48 hrs by sulforhodamine B assay relative to control. It is filed as functional. The following applies: NCI-H522, 48 h, read-out: Activity. In outline: as §1
The test system of another assay is SNB-75. As to the kind of experiment: Growth inhibition of human SNB75 cells assessed as cell growth at 10^-5 M after 48 hrs by sulforhodamine B assay relative to control. The following applies: SNB-75, 48 h, read-out: Activity. In kind it is functional. In outline:
as §1

A further assay deals with HCT-15. Put plainly: Growth inhibition of human HCT15 cells assessed as cell growth at 10^-5 M after 48 hrs by sulforhodamine B assay relative to control. In kind it is functional. The settings on record: HCT-15, 48 h, read-out: Activity. A digest of the protocol: as §1
A further assay concerns ACHN. Put plainly: Growth inhibition of human ACHN cells assessed as cell growth at 10^-5 M after 48 hrs by sulforhodamine B assay relative to control. In kind it is functional. The following applies: read-out: Activity. A digest of the protocol:
as §1

A further assay has as its system LOX IMVI. As to the kind of experiment: Growth inhibition of human LOXIMVI cells assessed as cell growth at 10^-5 M after 48 hrs by sulforhodamine B assay relative to control. It is filed as functional. The settings on record: read-out: Activity. A digest of the protocol:
as §1

Another assay relates to CCRF-CEM. Put plainly: Growth inhibition of human CCRF-CEM cells assessed as cell growth at 10^-5 M after 48 hrs by sulforhodamine B assay relative to control. In kind it is functional. The settings on record: read-out: Activity. In outline:
as §1

A further assay has as its system MDA-MB-435. Put plainly: Growth inhibition of human MDA-MB-435 cells assessed as cell growth at 10^-5 M after 48 hrs by sulforhodamine B assay relative to control. In kind it is functional. The settings on record: MDA-MB-435, 48 h, read-out: Activity. A digest of the protocol:
as §1

A further assay relates to A549. As to the kind of experiment: Growth inhibition of human A549 cells assessed as cell growth at 10^-5 M after 48 hrs by sulforhodamine B assay relative to control. It is filed as functional. The following applies: A549, 48 h, read-out: Activity. In outline:
as §1

Assay [2] concerns the target T1, Leukotriene A-4 hydrolase (Homo sapiens, UniProt P09960).
T1 sequence (P09960 whole entry): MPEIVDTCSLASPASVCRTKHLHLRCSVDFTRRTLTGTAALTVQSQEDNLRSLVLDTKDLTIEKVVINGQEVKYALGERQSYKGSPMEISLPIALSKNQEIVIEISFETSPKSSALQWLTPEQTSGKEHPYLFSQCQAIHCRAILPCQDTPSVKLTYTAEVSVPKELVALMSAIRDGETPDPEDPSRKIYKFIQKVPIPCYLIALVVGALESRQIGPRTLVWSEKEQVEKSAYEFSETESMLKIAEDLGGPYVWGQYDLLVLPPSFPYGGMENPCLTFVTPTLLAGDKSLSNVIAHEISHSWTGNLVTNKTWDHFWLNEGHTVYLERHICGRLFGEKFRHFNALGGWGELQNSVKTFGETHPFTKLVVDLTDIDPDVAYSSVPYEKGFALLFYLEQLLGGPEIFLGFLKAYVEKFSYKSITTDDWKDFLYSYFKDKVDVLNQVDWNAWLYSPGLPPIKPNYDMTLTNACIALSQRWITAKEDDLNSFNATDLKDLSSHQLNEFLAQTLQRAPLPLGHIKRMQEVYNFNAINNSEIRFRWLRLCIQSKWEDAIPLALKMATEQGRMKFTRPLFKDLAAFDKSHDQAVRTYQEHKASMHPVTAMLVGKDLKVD
As to the kind of experiment: Inhibition of human leukotriene A-4 hydrolase.

A further assay deals with SK-MEL-2. Put plainly: Growth inhibition of human SK-MEL-2 cells assessed as cell growth at 10^-5 M after 48 hrs by sulforhodamine B assay relative to control. It is filed as functional. The settings on record: SK-MEL-2, 48 h, read-out: Activity. In outline: as §1
In the next assay the test system is M14. As to the kind of experiment: Growth inhibition of human M14 cells assessed as cell growth at 10^-5 M after 48 hrs by sulforhodamine B assay relative to control. In kind it is functional. The following applies: M14, 48 h, read-out: Activity. A digest of the protocol: as §1
Assay [3] is described as follows: Growth inhibition of human Hs 578T cells assessed as cell growth at 10^-5 M after 48 hrs by sulforhodamine B assay relative to control. In kind it is functional. The following applies: read-out: Activity. A digest of the protocol:
as §1

Another assay has as its system NCI-H226. Put plainly: Growth inhibition of human NCI-H226 cells assessed as cell growth at 10^-5 M after 48 hrs by sulforhodamine B assay relative to control. It is filed as functional. The settings on record: NCI-H226, 48 h, read-out: Activity. In outline: as §1
For a further assay, the system named is MOLT-4. As to the kind of experiment: Growth inhibition of human MOLT4 cells assessed as cell growth at 10^-5 M after 48 hrs by sulforhodamine B assay relative to control. It is filed as functional. The following applies: MOLT-4, 48 h, read-out: Activity. A digest of the protocol: as §1
The next assay concerns MCF7. As to the kind of experiment: Growth inhibition of human MCF7 cells assessed as cell growth at 10^-5 M after 48 hrs by sulforhodamine B assay relative to control. It is filed as functional. The following applies: MCF7, 48 h, read-out: Activity. In outline:
as §1

In a further assay the test system is Malme-3M. As to the kind of experiment: Growth inhibition of human MALME-3M cells assessed as cell growth at 10^-5 M after 48 hrs by sulforhodamine B assay relative to control. In kind it is functional. The settings on record: read-out: Activity. In outline:
as §1

With `CC(=O)N1CCN(C(=O)Cn2c(-c3ccc(C)cc3)csc2=N)CC1`, the growth at 10 µM in the assay with COLO 205 amounted to 106%; with DU-145, 110%; in the assay on BT-549 it was 104%; with T47D, 73.4%; in the assay on U-251, 85%; in the assay with SR, 81.3%. Besides, the growth at 10 µM was determined as 85.9% with HCT-116; 76.9% in the assay with NCI-H522; 82.3% in the assay on SNB-75; 90.6% in the assay on HCT-15; 92.8% with ACHN; 85.5% in the assay with LOX IMVI. In addition, the growth at 10 µM is 88.2% with CCRF-CEM; 80.6% in the assay on MDA-MB-435; 83.4% in the assay on A549; 113% with SK-MEL-2; 97.9% with M14; 105% in [3]. For the same compound, the growth at 10 µM came out at 96% in the assay with NCI-H226, 73% in the assay with MOLT-4, 88.9% in the assay with MCF7 and 121% in the assay with Malme-3M. For the same compound, the results for the Ki in assay [1] and in assay [2] were 2230 nM and 1640 nM, respectively.
In the case of `Cc1ccc(-c2csc(=N)n2CC(=O)N2CCN(c3ccccc3)CC2)cc1`, the growth at 10 µM in the assay with COLO 205 came out at 109%; in the assay on DU-145, 104%; in the assay with BT-549, 92.6%; in the assay with T47D, 78%; with U-251, 95.3%; in the assay on SR, 98.8%. The growth at 10 µM in the assay with HCT-116 stood at 103%; with NCI-H522 it was 95.5%; in the assay with SNB-75, 95.8%; in the assay on HCT-15, 104%; in the assay with ACHN, 81.2%; with LOX IMVI, 96.8%. Besides, the growth at 10 µM stood at 103% in the assay on CCRF-CEM; 92.2% in the assay with MDA-MB-435; 97.7% with A549; 117% with SK-MEL-2; 108% with M14; 88.2% in [3]. Besides, the growth at 10 µM came out at 97.2% with NCI-H226, 94.5% with MOLT-4, 81.4% with MCF7 and 118% in the assay with Malme-3M. Also, the inhibition constant Ki in [1] worked out at 2090 nM; in assay [2], 4290 nM.
